Source: ChEMBL document CHEMBL4270654, “Identification of DK419, a potent inhibitor of Wnt/β-catenin signaling and colorectal cancer growth” (Bioorg Med Chem, 2018)
Activity calls are given as the source filed them. The rule behind the calls is not given here.

Assays:
Mus musculus [1] = assay: Apparent volume of distribution in NOD/SCID mouse at 200 mg/kg, po by LC-MS/MS-based non-compartmental extravascular input analysis; assay type: ADME, organism-based; conditions: in vivo
Homo sapiens [2] = species: Homo sapiens; assay: Inhibition of Wnt/beta-catenin signaling pathway in human SW480 cells cytosol lysate harboring APC mutation assessed as reduction in Axin2 protein expression at 5 uM after 18 hrs by Western blot analysis; assay type: cell-based
Summary of the method: (§1)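 CCRC240, HCT116 or SW480 cells were grown to 50–70% confluency and exposed 18 h to 5 μM compound in DMSO. Whole-cell lysates were blotted for c-Myc, cyclin D1 and survivin. Hypotonic cytosolic fractions, syringe-dispersed and centrifuged 120 min, were blotted for β-catenin and Axin2. β-Actin served as loading control.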

CCD-841CoN [3] = assay: Stimulation of mitochondrial respiration in human CCD-841-CoN cells assessed as increase in oxygen consumption rate at 1 uM in presence of rotenone and […] antimycin A by polarographic analysis; assay type: functional, cell-based
Summary of the method: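 CCD841Co cells were plated at 8000 per well and attached overnight. OCR was measured on a Seahorse XFp analyzer under basal conditions after 1 μM compound or DMSO was added. This was followed by 1 μM oligomycin, 1 μM FCCP, then 0.5 μM rotenone plus antimycin A (Mito Stress Test). Data given as mean ± SD, n = 2.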

Homo sapiens [4] = species: Homo sapiens; assay: Inhibition of Wnt/beta-catenin signaling pathway in human SW480 whole cell lysate harboring APC mutation assessed as reduction in cyclin D1 protein expression at 5 uM after 18 hrs by Western blot analysis; summary of the method: as §1
Mus musculus [5] = assay: Dose normalized AUC (0 to infinity) in NOD/SCID mouse at 200 mg/kg, po by LC-MS/MS-based non-compartmental extravascular input analysis; assay type: ADME, organism-based; conditions: in vivo
SW948 = assay: Antiproliferative activity against human SW948 cells after 72 hrs by colorimetric MTS assay; assay type: functional, cell-based; conditions: SW948, 72 h
Summary of the method: (§2)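 Cells plated at 5000 per well in their own media (Leibovitz's for SW948; McCoy's 5A for HT-29/HCT116; MEM for SW480; RPMI for CRC240/DLD-1) with 10% FBS. Exposed 72 h to compound, 0.001–10 μM or 0.04–10 μM, then colorimetric MTS read-out. […] CRC240 is a patient-derived xenograft line.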

Homo sapiens [6] = assay: Antitumor activity against human CRC240 cells xenografted in NOD/SCID mouse at 72 mg/kg, po administered 11 days and measured on day 4, 8 during compound dosing and day 11 post last dose; assay type: functional, organism-based
Summary of the method: (§3)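 Minced CRC240 PDX tissue (150 mg/ml in PBS, 200 μl) implanted in flanks of NOD/SCID mice. At about 100 mm3 tumours, mice randomized and dosed orally once daily for 11 days. Vehicle: 10% 1-methyl-2-pyrrolidinone/90% PEG300, with dosing suspensions or solutions at […] or 0.2 mg/ml. Tumour size and body weight recorded on days 0, 4, 8 and 11. n = 3, two-tailed t-test versus vehicle.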

Homo sapiens [7] = species: Homo sapiens; assay: Inhibition of Wnt/beta-catenin signaling pathway in human HCT116 whole cell lysate harboring beta-catenin mutation assessed as reduction in c-Myc protein expression at 5 uM after 18 hrs by Western blot analysis; summary of the method: as §1
Homo sapiens [8] = species: Homo sapiens; assay: Inhibition of Wnt/beta-catenin signaling pathway in human HCT116 cells cytosol lysate harboring beta-catenin mutation assessed as reduction in Axin2 protein expression at 5 uM after 18 hrs by Western blot analysis; assay type: cell-based; summary of the method: as §1
[9] = biological target: AMP-activated protein kinase, AMPK (Homo sapiens) (UniProt P54646+O43741+P54619+Q9UGJ0+Q9Y478+Q13131+Q9UGI9); assay: Induction of AMPK phosphorylation in human CCD-841-CoN cells at 0.1 to 10 uM after 2 hrs by Western blot analysis; assay type: cell-based
Summary of the method: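 Colonic epithelial CCD841Co cells were seeded at 0.27 million per well on poly-D-lysine-coated wells and attached overnight. Medium was then switched to glucose-free DMEM with 2 mM pyruvate and 2 mM glutamine containing compound or DMSO. Whole-cell lysates were immunoblotted for phospho-Thr172 AMPK and total AMPK, with β-actin as loading control. Methods give 30 min exposure; legend gives 2 h.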

Homo sapiens [10] = species: Homo sapiens; assay: Inhibition of Wnt/beta-catenin signaling pathway in human CRC240 whole cell lysate assessed as reduction in survivin protein expression at 5 uM after 18 hrs by Western blot analysis; summary of the method: as §1
Homo sapiens [11] = species: Homo sapiens; assay: Inhibition of Wnt/beta-catenin signaling pathway in human SW480 whole cell lysate harboring APC mutation assessed as reduction in c-Myc protein expression at 5 uM after 18 hrs by Western blot analysis; summary of the method: as §1
[12] = biological target: Frizzled-1 (Homo sapiens) (UniProt Q9UP38); assay: Induction of GFP-tagged Fzd1 (unknown origin) internalization expressed in human U2OS cells at 12.5 after 6 hrs by confocal microscopic method; assay type: functional, cell-based
Frizzled-1 (Homo sapiens), sequence (Q9UP38 70-647 limits assumed): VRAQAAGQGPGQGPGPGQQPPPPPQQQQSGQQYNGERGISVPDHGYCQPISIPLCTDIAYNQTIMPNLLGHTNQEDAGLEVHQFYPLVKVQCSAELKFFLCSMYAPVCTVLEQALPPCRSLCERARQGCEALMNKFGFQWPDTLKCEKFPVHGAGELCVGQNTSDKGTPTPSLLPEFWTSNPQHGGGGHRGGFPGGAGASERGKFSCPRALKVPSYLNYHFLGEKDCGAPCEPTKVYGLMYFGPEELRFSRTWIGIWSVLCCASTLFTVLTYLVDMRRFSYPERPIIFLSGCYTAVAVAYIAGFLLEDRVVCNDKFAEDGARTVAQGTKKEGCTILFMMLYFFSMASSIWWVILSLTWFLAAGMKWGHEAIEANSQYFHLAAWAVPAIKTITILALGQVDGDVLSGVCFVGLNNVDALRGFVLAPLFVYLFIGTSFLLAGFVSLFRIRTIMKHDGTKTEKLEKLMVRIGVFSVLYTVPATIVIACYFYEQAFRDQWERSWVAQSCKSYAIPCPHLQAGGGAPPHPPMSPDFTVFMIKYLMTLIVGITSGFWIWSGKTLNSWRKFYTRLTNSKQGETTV
Summary of the method: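 U2OS cells stably expressing Fzd1-GFP were grown 24 h in confocal dishes and then treated 6 h at 37 °C with 12.5 μM compound, DMSO as control. Cells were fixed in 4% paraformaldehyde and imaged by confocal microscopy (488 nm excitation). Internalization was scored as intracellular green punctate vesicles.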

Homo sapiens [13] = species: Homo sapiens; assay: Inhibition of Wnt/beta-catenin signaling pathway in human HCT116 cells cytosol lysate harboring beta-catenin mutation assessed as reduction in beta-catenin protein expression at 5 uM after 18 hrs by Western blot analysis; assay type: cell-based; summary of the method: as §1
Homo sapiens [14] = species: Homo sapiens; assay: Inhibition of Wnt/beta-catenin signaling pathway in human CRC240 whole cell lysate assessed as reduction in cyclin D1 protein expression at 5 uM after 18 hrs by Western blot analysis; summary of the method: as §1
Homo sapiens [15] = species: Homo sapiens; assay: Inhibition of Wnt/beta-catenin signaling pathway in human CRC240 cells cytosol lysate assessed as reduction in Axin2 protein expression at 5 uM after 18 hrs by Western blot analysis; assay type: cell-based; summary of the method: as §1
[16] = MRT in NOD/SCID mouse at 200 mg/kg, po by LC-MS/MS-based non-compartmental extravascular input analysis; assay type: ADME, organism-based; conditions: in vivo
HT-29 = assay: Antiproliferative activity against human HT-29 cells after 72 hrs by colorimetric MTS assay; assay type: functional, cell-based; conditions: HT-29, 72 h; summary of the method: as §2
Homo sapiens [17] = species: Homo sapiens; assay: Inhibition of Wnt/beta-catenin signaling pathway in human HCT116 whole cell lysate harboring beta-catenin mutation assessed as reduction in survivin protein expression at 5 uM after 18 hrs by Western blot analysis; summary of the method: as §1
[18] = AUC (0 to infinity) in NOD/SCID mouse at 200 mg/kg, po by LC-MS/MS-based non-compartmental extravascular input analysis; assay type: ADME, organism-based; set-up: dose 200 mg/kg, time infinity, route oral; conditions: in vivo
Homo sapiens [19] = species: Homo sapiens; assay: Inhibition of Wnt/beta-catenin signaling pathway in human SW480 cells cytosol lysate harboring APC mutation assessed as reduction in beta-catenin protein expression at 5 uM after 18 hrs by Western blot analysis; assay type: cell-based; summary of the method: as §1
SW480 = assay: Antiproliferative activity against human SW480 cells after 72 hrs by colorimetric MTS assay; assay type: functional, cell-based; conditions: SW480, 72 h; summary of the method: as §2
Homo sapiens [20] = species: Homo sapiens; assay: Inhibition of Wnt/beta-catenin signaling pathway in human HCT116 whole cell lysate harboring beta-catenin mutation assessed as reduction in cyclin D1 protein expression at 5 uM after 18 hrs by Western blot analysis; summary of the method: as §1
Mus musculus [21] = assay: Toxicity in NOD/SCID mouse xenografted with human CRC240 cells assessed as change in body weight at 72 mg/kg, po administered 11 days and measured on day 4, 8 during compound dosing and day 11 post last dose; assay type: organism-based; conditions: in vivo, 264 h; summary of the method: as §3
[22] = Antiproliferative activity against human CRC240 cells after 72 hrs by colorimetric MTS assay; assay type: functional, cell-based; summary of the method: as §2
CCD-841CoN [23] = assay: Stimulation of mitochondrial respiration in human CCD-841-CoN cells assessed as increase in oxygen consumption rate at 1 uM under basal conditions by polarographic analysis
DLD-1 = assay: Antiproliferative activity against human DLD1 cells after 72 hrs by colorimetric MTS assay; assay type: functional, cell-based; conditions: DLD-1, 72 h; summary of the method: as §2
[24] = AUC (0 to 24 hrs) in NOD/SCID mouse at 200 mg/kg, po by LC-MS/MS-based non-compartmental extravascular input analysis; assay type: ADME, organism-based; set-up: time < 24 hr, dose 200 mg/kg, route oral; conditions: in vivo
Homo sapiens [25] = species: Homo sapiens; assay: Inhibition of Wnt/beta-catenin signaling pathway in human SW480 whole cell lysate harboring APC mutation assessed as reduction in survivin protein expression at 5 uM after 18 hrs by Western blot analysis; summary of the method: as §1
HCT-116 = assay: Antiproliferative activity against human HCT116 cells after 72 hrs by colorimetric MTS assay; assay type: functional, cell-based; conditions: HCT-116, 72 h; summary of the method: as §2
Homo sapiens [26] = species: Homo sapiens; assay: Inhibition of Wnt/beta-catenin signaling pathway in human CRC240 whole cell lysate assessed as reduction in c-Myc protein expression at 5 uM after 18 hrs by Western blot analysis; summary of the method: as §1
[27] = Inhibition of Wnt3A-stimulated Wnt/beta-catenin pathway in HEK293 cells transfected with p8xTOPFlash, Renilla luciferase plasmid pRL-TK and pLKO.1 after 6 hrs by Dual topflash luciferase reporter assay; assay type: cell-based; conditions: Homo sapiens, HEK293, 6 h
Summary of the method: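 HEK293 cells stably carrying p8xTOPFlash, pRL-TK and pLKO.1 were grown overnight to confluence in MEM/10% FBS with 1 μg/ml puromycin. Wnt-3A conditioned medium (from L Wnt-3A cells) containing compound (0.04–10 μM) or DMSO was added for 6 h. Dual-luciferase was read, with the Wnt3A+DMSO signal set as 100%.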

Homo sapiens [28] = species: Homo sapiens; assay: Inhibition of Wnt/beta-catenin signaling pathway in human CRC240 cells cytosol lysate assessed as reduction in beta-catenin protein expression at 5 uM after 18 hrs by Western blot analysis; assay type: cell-based; summary of the method: as §1

Vz (Mus musculus [1]): 0.9 L/kg
inhibition (Homo sapiens [4]): Active
AUC/dose (Mus musculus [5]): 0.005 µg·h/mL
IC50 (SW948): 110 nM
inhibition (Homo sapiens [7]): Active
Activity [9]: Active
inhibition (Homo sapiens [11]): Active
Activity [12]: Active
inhibition (Homo sapiens [14]): Active
MRT [16]: 6.8 h
IC50 (HT-29): 130 nM
AUC(0-inf) [18]: 1020 ng·h/mL
IC50 (SW480): 980 nM
inhibition (Homo sapiens [20]): Active
IC50 (DLD-1): 2390 nM
AUC(0-t) at 24 h [24]: 1010 ng·h/mL
IC50 (HCT-116): 410 nM
inhibition (Homo sapiens [26]): Active
IC50 [27]: 450 nM
Structure (SMILES): O=C(Nc1ccc([N+](=O)[O-])cc1Cl)c1cc(Cl)ccc1O [NICLOSAMIDE]
inhibition (Homo sapiens [2]): Active
Activity (CCD-841CoN [3]): inactive
Activity (Homo sapiens [6]): Active
inhibition (Homo sapiens [8]): Active
inhibition (Homo sapiens [10]): Active
inhibition (Homo sapiens [13]): Active
inhibition (Homo sapiens [15]): Active
inhibition (Homo sapiens [17]): Active
inhibition (Homo sapiens [19]): Active
Activity (Mus musculus [21]): Non-Toxic
IC50 [22]: 890 nM
Activity (CCD-841CoN [23]): Active
inhibition (Homo sapiens [25]): Active
inhibition (Homo sapiens [28]): Active
